Blank lines part the entries; values can stand above or below the compound they belong to.
What was measured:
[1] = test system: NCI-H23; experiment: Antiproliferative activity against human NCI-H23 cells assessed as cell growth inhibition at 10 uM incubated for 48 hrs by sulforhodamine B assay relative to control; assay type: functional
In short: (§1)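 NCI-60 single-dose screen at 10^-5 M. Cells grown in RPMI 1640 with 5% FBS and 2 mM L-glutamine, plated at 5,000–40,000 cells/well, and preincubated 24 h. Drug (DMSO stock) added and incubated 48 h at 37 °C, 5% CO2. Adherent cells fixed with cold TCA, stained with 0.4% SRB in 1% acetic acid, dye solubilized in 10 mM trizma base, A515 read. Percent growth taken against time-zero and untreated control.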

[2] = test system: NCI/ADR-RES; experiment: Antiproliferative activity against human NCI/ADR-RES cells assessed as cell growth inhibition at 10 uM incubated for 48 hrs by sulforhodamine B assay relative to control; assay type: functional; in short: as §1
[3] = test system: LOX IMVI; experiment: Antiproliferative activity against human LOX IMVI cells assessed as cell growth inhibition at 10 uM incubated for 48 hrs by sulforhodamine B assay relative to control; assay type: functional; in short: as §1
[4] = test system: HCT-116; experiment: Antiproliferative activity against human HCT-116 cells assessed as cell growth inhibition at 10 uM incubated for 48 hrs by sulforhodamine B assay relative to control; assay type: functional
In short: (§2)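 NCI-60 one-dose prescreen at 10^-5 M. Cells grown in RPMI 1640 with 5% FBS and 2 mM glutamine, preincubated 24 h, then exposed 48 h at 37 °C. Adherent lines TCA-fixed, SRB-stained, A515 read. Growth percent relative to time-zero and control; negative values mean cell kill.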

[5] = test system: CCRF-CEM; experiment: Antiproliferative activity against human CCRF-CEM cells assessed as cell growth inhibition at 10 uM incubated for 48 hrs by sulforhodamine B assay relative to control; assay type: functional
In short: (§3)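 Single-dose NCI-60 prescreen at 10^-5 M. Cells in RPMI 1640 with 5% FBS and 2 mM L-glutamine, seeded 5,000–40,000 cells/well with 24 h preincubation, then drug exposure for 48 h at 37 °C under 5% CO2. Growth read by SRB staining of TCA-fixed cells at 515 nm against time-zero and untreated controls. Negative growth values denote cell kill.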

[6] = test system: SW-620; experiment: Antiproliferative activity against human SW620 cells assessed as cell growth inhibition at 10 uM incubated for 48 hrs by sulforhodamine B assay relative to control; assay type: functional; in short: as §1
[7] = test system: IGROV-1; experiment: Antiproliferative activity against human IGROV-1 cells assessed as cell growth inhibition at 10 uM incubated for 48 hrs by sulforhodamine B assay relative to control; assay type: functional; in short: as §1
[8] = test system: MCF7; experiment: Antiproliferative activity against human MCF7 cells assessed as cell growth inhibition at 10 uM incubated for 48 hrs by sulforhodamine B assay relative to control; assay type: functional; in short: as §1
[9] = test system: SN12C; experiment: Antiproliferative activity against human SN12C cells assessed as cell growth inhibition at 10 uM incubated for 48 hrs by sulforhodamine B assay relative to control; assay type: functional; in short: as §1
[10] = test system: SR; experiment: Antiproliferative activity against human SR cells assessed as cell growth inhibition at 10 uM incubated for 48 hrs by sulforhodamine B assay relative to control; assay type: functional; in short: as §1
[11] = test system: SK-MEL-2; experiment: Antiproliferative activity against human SK-MEL-2 cells assessed as cell growth inhibition at 10 uM incubated for 48 hrs by sulforhodamine B assay relative to control; assay type: functional; in short: as §1
[12] = test system: 786-0; experiment: Antiproliferative activity against human 786-0 cells assessed as cell growth inhibition at 10 uM incubated for 48 hrs by sulforhodamine B assay relative to control; assay type: functional; in short: as §3
[13] = test system: Hs-578T; experiment: Antiproliferative activity against human Hs-578T cells assessed as cell growth inhibition at 10 uM incubated for 48 hrs by sulforhodamine B assay relative to control; assay type: functional; in short: as §1
[14] = test system: SK-MEL-5; experiment: Antiproliferative activity against human SK-MEL-5 cells assessed as cell growth inhibition at 10 uM incubated for 48 hrs by sulforhodamine B assay relative to control; assay type: functional; in short: as §1
[15] = test system: SF-295; experiment: Antiproliferative activity against human SF-295 cells assessed as cell growth inhibition at 10 uM incubated for 48 hrs by sulforhodamine B assay relative to control; assay type: functional; in short: as §1
[16] = test system: HOP-92; experiment: Antiproliferative activity against human HOP-92 cells assessed as cell growth inhibition at 10 uM incubated for 48 hrs by sulforhodamine B assay relative to control; assay type: functional; in short: as §2
[17] = test system: U-251; experiment: Antiproliferative activity against human U-251 cells assessed as cell growth inhibition at 10 uM incubated for 48 hrs by sulforhodamine B assay relative to control; assay type: functional; in short: as §1
[18] = test system: OVCAR-3; experiment: Antiproliferative activity against human OVCAR-3 cells assessed as cell growth inhibition at 10 uM incubated for 48 hrs by sulforhodamine B assay relative to control; assay type: functional; in short: as §1
[19] = test system: MOLT-4; experiment: Antiproliferative activity against human MOLT-4 cells assessed as cell growth inhibition at 10 uM incubated for 48 hrs by sulforhodamine B assay relative to control; assay type: functional; in short: as §1
[20] = test system: PC-3; experiment: Antiproliferative activity against human PC-3 cells assessed as cell growth inhibition at 10 uM incubated for 48 hrs by sulforhodamine B assay relative to control; assay type: functional; in short: as §1
[21] = test system: A498; experiment: Antiproliferative activity against human A498 cells assessed as cell growth inhibition at 10 uM incubated for 48 hrs by sulforhodamine B assay relative to control; assay type: functional; in short: as §3
[22] = test system: M14; experiment: Antiproliferative activity against human M14 cells assessed as cell growth inhibition at 10 uM incubated for 48 hrs by sulforhodamine B assay relative to control; assay type: functional; in short: as §1
[23] = test system: UO-31; experiment: Antiproliferative activity against human UO-31 cells assessed as cell growth inhibition at 10 uM incubated for 48 hrs by sulforhodamine B assay relative to control; assay type: functional; in short: as §1
[24] = n-Octanol/phosphate buffer partition coefficient, logP of the compound at pH 7.4 incubated for 85 mins by shake-flask method; assay type: physicochemical
In short: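 Octanol–water partition by shake-flask: n-octanol with 0.15 M phosphate buffer pH 7.4 at 10:1 volumes. Buffer-phase absorbance read before mixing, then shaken 50 min and centrifuged at 2500 rpm for 35 min. Buffer absorbance read again; P = (Ai−Af)/Af × Vw/Vo.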

[25] = test system: SF-539; experiment: Antiproliferative activity against human SF-539 cells assessed as cell growth inhibition at 10 uM incubated for 48 hrs by sulforhodamine B assay relative to control; assay type: functional; in short: as §1
[26] = test system: ACHN; experiment: Antiproliferative activity against human ACHN cells assessed as cell growth inhibition at 10 uM incubated for 48 hrs by sulforhodamine B assay relative to control; assay type: functional; in short: as §3
[27] = test system: EKVX; experiment: Antiproliferative activity against human EKVX cells assessed as cell growth inhibition at 10 uM incubated for 48 hrs by sulforhodamine B assay relative to control; assay type: functional; in short: as §2
[28] = test system: SF-268; experiment: Antiproliferative activity against human SF-268 cells assessed as cell growth inhibition at 10 uM incubated for 48 hrs by sulforhodamine B assay relative to control; assay type: functional; in short: as §1
[29] = test system: NCI-H522; experiment: Antiproliferative activity against human NCI-H522 cells assessed as cell growth inhibition at 10 uM incubated for 48 hrs by sulforhodamine B assay relative to control; assay type: functional; in short: as §1
[30] = test system: RPMI-8226; experiment: Antiproliferative activity against human RPMI-8226 cells assessed as cell growth inhibition at 10 uM incubated for 48 hrs by sulforhodamine B assay relative to control; assay type: functional; in short: as §1
[31] = test system: MDA-MB-231; experiment: Antiproliferative activity against human MDA-MB-231 cells assessed as cell growth inhibition at 10 uM incubated for 48 hrs by sulforhodamine B assay relative to control; assay type: functional; in short: as §1

SMILES: c1ccc(Cn2cnc3ccc(-c4nc(-c5ccc6c(c5)ncn6C5CCCCC5)cn5ccnc45)cc32)cc1
inhibition at 10 µM [1]: -22.8%
inhibition at 10 µM [2]: 99.5%
inhibition at 10 µM [3]: -87%
inhibition at 10 µM [4]: -75.8%
inhibition at 10 µM [5]: 94.4%
inhibition at 10 µM [6]: 97.8%
inhibition at 10 µM [7]: 94.2%
inhibition at 10 µM [8]: 98%
inhibition at 10 µM [9]: -35.4%
inhibition at 10 µM [10]: 94.5%
inhibition at 10 µM [11]: -36.7%
inhibition at 10 µM [12]: -19.4%
inhibition at 10 µM [13]: 99.6%
inhibition at 10 µM [14]: -84%
inhibition at 10 µM [15]: -81.3%
inhibition at 10 µM [16]: -83.6%
inhibition at 10 µM [17]: -22.8%
inhibition at 10 µM [18]: -35.7%
inhibition at 10 µM [19]: 95.6%
inhibition at 10 µM [20]: -39.5%
inhibition at 10 µM [21]: -71.8%
inhibition at 10 µM [22]: -4.44%
inhibition at 10 µM [23]: -51.4%
logD at 1.417 h [24]: 1.61
inhibition at 10 µM [25]: -77.6%
inhibition at 10 µM [26]: 80.1%
inhibition at 10 µM [27]: -12.2%
inhibition at 10 µM [28]: -0.11%
inhibition at 10 µM [29]: -35.2%
inhibition at 10 µM [30]: -41.2%
inhibition at 10 µM [31]: -70.1%

logD at 1.417 h [24]: 1.88
SMILES: O=Cc1ccc(-c2cn3ccnc3c(-c3ccc4ncn(Cc5ccccc5)c4c3)n2)cc1
inhibition at 10 µM [1]: 54.5%
inhibition at 10 µM [2]: 37.4%
inhibition at 10 µM [3]: 46.9%
inhibition at 10 µM [4]: 92.6%
inhibition at 10 µM [5]: 77.9%
inhibition at 10 µM [6]: 4.21%
inhibition at 10 µM [7]: 21.3%
inhibition at 10 µM [8]: 47.8%
inhibition at 10 µM [9]: 20.7%
inhibition at 10 µM [10]: 47.5%
inhibition at 10 µM [11]: 27.8%
inhibition at 10 µM [12]: 46.7%
inhibition at 10 µM [13]: 45.5%
inhibition at 10 µM [14]: 56.5%
inhibition at 10 µM [15]: 23.1%
inhibition at 10 µM [16]: 43%
inhibition at 10 µM [17]: 32%
inhibition at 10 µM [18]: 23.7%
inhibition at 10 µM [19]: 58.7%
inhibition at 10 µM [20]: 19%
inhibition at 10 µM [21]: 11.2%
inhibition at 10 µM [22]: 23%
inhibition at 10 µM [23]: 82.2%
inhibition at 10 µM [25]: 31.5%
inhibition at 10 µM [26]: 11.6%
inhibition at 10 µM [27]: 20.9%
inhibition at 10 µM [28]: 27.1%
inhibition at 10 µM [29]: 25.2%
inhibition at 10 µM [30]: 82.5%
inhibition at 10 µM [31]: 51.2%

logD at 1.417 h [24]: 1.5
SMILES: O=Cc1ccc(-c2cn3ccnc3c(-c3ccc4ncn(C5CCCCC5)c4c3)n2)cc1
inhibition at 10 µM [1]: 54.5%
inhibition at 10 µM [2]: 37.4%
inhibition at 10 µM [3]: 46.9%
inhibition at 10 µM [4]: 92.6%
inhibition at 10 µM [5]: 77.9%
inhibition at 10 µM [6]: 4.21%
inhibition at 10 µM [7]: 21.3%
inhibition at 10 µM [8]: 47.8%
inhibition at 10 µM [9]: 20.7%
inhibition at 10 µM [10]: 47.5%
inhibition at 10 µM [11]: 27.8%
inhibition at 10 µM [12]: 46.7%
inhibition at 10 µM [13]: 45.5%
inhibition at 10 µM [14]: 56.5%
inhibition at 10 µM [15]: 23.1%
inhibition at 10 µM [16]: 43%
inhibition at 10 µM [17]: 32%
inhibition at 10 µM [18]: 23.7%
inhibition at 10 µM [19]: 58.7%
inhibition at 10 µM [20]: 19%
inhibition at 10 µM [21]: 11.2%
inhibition at 10 µM [22]: 23%
inhibition at 10 µM [23]: 82.2%
inhibition at 10 µM [25]: 31.5%
inhibition at 10 µM [26]: 11.6%
inhibition at 10 µM [27]: 20.9%
inhibition at 10 µM [28]: 27.1%
inhibition at 10 µM [29]: 25.2%
inhibition at 10 µM [30]: 82.5%
inhibition at 10 µM [31]: 51.2%

— ChEMBL document CHEMBL5247578, “Effective synthesis of benzimidazoles-imidazo[1,2-a]pyrazine conjugates: A comparative study of mono-and bis-benzimidazoles for antitumor activity” (Eur J Med Chem, 2019)
